Measured values: ChEMBL document CHEMBL4390676, “Discovery of Bisubstrate Inhibitors for Protein N-Terminal Methyltransferase 1” (J Med Chem, 2019)
Each block holds one compound with its values, some of them ahead of it. Activity calls are given as the source filed them. The calls are words filed in the database; no cut-off is given here. Residues, ends and D or L forms follow the SMILES beside them. *: point of attachment. X1 = Nc1ncnc2c1ncn2[C@@H]1O[C@H](CN(CCCN2CCC[C@H]2C(=O)*)CC[C@H](N)C(=O)O)[C@@H](O)[C@H]1O

Experiments:
[1] = target: T1, N-terminal Xaa-Pro-Lys N-methyltransferase 1 (Homo sapiens, UniProt Q9BV86); assay: Inhibition of recombinant human full-length His6-tagged NTMT1 (1 to 222 residues) expressed in Escherichia coli BL21-CodonPlus(DE3)-RIL competent cells using peptide substrate in presence of SAM by fluorescence assay
T1 sequence (Q9BV86 whole entry): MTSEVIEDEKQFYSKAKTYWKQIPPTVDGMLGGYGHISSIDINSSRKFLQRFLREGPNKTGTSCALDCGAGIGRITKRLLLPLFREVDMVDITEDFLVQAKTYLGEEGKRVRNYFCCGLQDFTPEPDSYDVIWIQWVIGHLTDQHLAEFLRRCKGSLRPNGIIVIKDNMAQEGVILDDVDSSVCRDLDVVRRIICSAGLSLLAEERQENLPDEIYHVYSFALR
Outline: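 SAHH-coupled fluorescence assay that tracks SAH formation by NTMT1. SAM and peptide substrate GPKRIA are each at their Km values. IC50 is taken from dose–response curves, n = 3.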

[2] = target: T2, N-terminal Xaa-Pro-Lys N-methyltransferase 1 (Homo sapiens) (UniProt Q9BV86); assay: (§1) Inhibition of recombinant human full-length His6-tagged NTMT1 (1 to 222 residues) expressed in Escherichia coli BL21-CodonPlus(DE3)-RIL competent cells at 10 uM using GPKRIA as substrate preincubated for 10 mins in presence of SAM followed by substrate addition by fluorescence assay
T2 sequence (whole entry): T1 sequence (Q9BV86 whole entry)

[3] = target: T3, Histone-lysine N-methyltransferase SETD7 (Homo sapiens) (UniProt Q8WTS6); assay: (§2) Inhibition of human His-tagged SETD7 (1 to 366 residues) expressed in Escherichia coli assessed as enzyme residual activity at 10 uM using H3-21 peptide as substrate preincubated for 10 mins in presence of SAM followed by substrate addition by fluorescence assay relative to control
T3 sequence (whole entry): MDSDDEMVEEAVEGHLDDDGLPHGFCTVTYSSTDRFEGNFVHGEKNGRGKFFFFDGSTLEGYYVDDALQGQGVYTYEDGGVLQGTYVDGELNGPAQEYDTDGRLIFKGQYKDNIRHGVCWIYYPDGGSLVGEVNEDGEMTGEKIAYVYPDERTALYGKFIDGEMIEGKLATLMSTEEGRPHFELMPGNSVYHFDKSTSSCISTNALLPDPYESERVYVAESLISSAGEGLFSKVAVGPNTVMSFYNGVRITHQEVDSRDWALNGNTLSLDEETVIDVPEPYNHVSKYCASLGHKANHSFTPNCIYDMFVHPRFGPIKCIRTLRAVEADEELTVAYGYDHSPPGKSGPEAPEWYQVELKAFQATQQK
Outline: (§3)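 Selectivity panel with inhibitor at 3.3, 10, 33 or 100 μM. Enzyme activity is given as percent of control, mean of duplicate experiments (n = 2).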

[4] = target: T2, N-terminal Xaa-Pro-Lys N-methyltransferase 1 (Homo sapiens); assay: (§4) Inhibition of recombinant human full-length His6-tagged NTMT1 (1 to 222 residues) expressed in Escherichia coli BL21-CodonPlus(DE3)-RIL competent cells assessed as reduction in GPKRIA di-methylation at 100 nM preincubated for 10 mins in presence of SAM followed by GPKRIA addition and measured after 20 mins by MALDI TOF-MS analysis
Outline: (§5)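 Orthogonal MALDI-MS assay that directly follows α-N-amine methylation of substrate peptide GPKRIA by NTMT1 over 20 min. Methylated peptide products were monitored by mass spectrometry.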

[5] = target: T2, N-terminal Xaa-Pro-Lys N-methyltransferase 1 (Homo sapiens); assay: as §1, with “cells assessed as residual enzyme activity” for “cells”, “assay relative to control” for “assay”
Outline: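 NTMT1 residual activity […] with SAM and GPKRIA at Km. Values are means of triplicate experiments (n = 3).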

[6] = target: Protein arginine N-methyltransferase 1 (Rattus norvegicus, UniProt Q63009); assay: Inhibition of rat His6-tagged PRMT1 expressed in Escherichia coli BL21(DE3) using H4-21 peptide as substrate preincubated for 10 mins in presence of SAM followed by substrate addition by fluorescence assay
Protein arginine N-methyltransferase 1, sequence (Q63009 whole entry): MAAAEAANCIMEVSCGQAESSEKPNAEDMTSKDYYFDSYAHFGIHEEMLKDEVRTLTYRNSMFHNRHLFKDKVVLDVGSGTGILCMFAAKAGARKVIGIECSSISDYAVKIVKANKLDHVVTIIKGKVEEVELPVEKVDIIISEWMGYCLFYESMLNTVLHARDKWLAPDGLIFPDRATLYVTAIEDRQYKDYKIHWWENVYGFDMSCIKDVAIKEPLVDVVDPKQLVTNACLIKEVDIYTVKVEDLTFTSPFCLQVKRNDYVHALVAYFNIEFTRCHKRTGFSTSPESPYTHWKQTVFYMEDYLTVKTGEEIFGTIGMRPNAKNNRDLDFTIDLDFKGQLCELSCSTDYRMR

[7] = target: T4, Histone-lysine N-methyltransferase EHMT2 (Homo sapiens) (UniProt Q96KQ7); assay: as §2, with “His-tagged G9a (913” for “His-tagged SETD7 (1”, “to 1193” for “to 366”, “coli BL21-CodonPlus(DE3)-RIL” for “coli”, “at 100” for “at 10”; outline: as §3
T4 sequence (whole entry): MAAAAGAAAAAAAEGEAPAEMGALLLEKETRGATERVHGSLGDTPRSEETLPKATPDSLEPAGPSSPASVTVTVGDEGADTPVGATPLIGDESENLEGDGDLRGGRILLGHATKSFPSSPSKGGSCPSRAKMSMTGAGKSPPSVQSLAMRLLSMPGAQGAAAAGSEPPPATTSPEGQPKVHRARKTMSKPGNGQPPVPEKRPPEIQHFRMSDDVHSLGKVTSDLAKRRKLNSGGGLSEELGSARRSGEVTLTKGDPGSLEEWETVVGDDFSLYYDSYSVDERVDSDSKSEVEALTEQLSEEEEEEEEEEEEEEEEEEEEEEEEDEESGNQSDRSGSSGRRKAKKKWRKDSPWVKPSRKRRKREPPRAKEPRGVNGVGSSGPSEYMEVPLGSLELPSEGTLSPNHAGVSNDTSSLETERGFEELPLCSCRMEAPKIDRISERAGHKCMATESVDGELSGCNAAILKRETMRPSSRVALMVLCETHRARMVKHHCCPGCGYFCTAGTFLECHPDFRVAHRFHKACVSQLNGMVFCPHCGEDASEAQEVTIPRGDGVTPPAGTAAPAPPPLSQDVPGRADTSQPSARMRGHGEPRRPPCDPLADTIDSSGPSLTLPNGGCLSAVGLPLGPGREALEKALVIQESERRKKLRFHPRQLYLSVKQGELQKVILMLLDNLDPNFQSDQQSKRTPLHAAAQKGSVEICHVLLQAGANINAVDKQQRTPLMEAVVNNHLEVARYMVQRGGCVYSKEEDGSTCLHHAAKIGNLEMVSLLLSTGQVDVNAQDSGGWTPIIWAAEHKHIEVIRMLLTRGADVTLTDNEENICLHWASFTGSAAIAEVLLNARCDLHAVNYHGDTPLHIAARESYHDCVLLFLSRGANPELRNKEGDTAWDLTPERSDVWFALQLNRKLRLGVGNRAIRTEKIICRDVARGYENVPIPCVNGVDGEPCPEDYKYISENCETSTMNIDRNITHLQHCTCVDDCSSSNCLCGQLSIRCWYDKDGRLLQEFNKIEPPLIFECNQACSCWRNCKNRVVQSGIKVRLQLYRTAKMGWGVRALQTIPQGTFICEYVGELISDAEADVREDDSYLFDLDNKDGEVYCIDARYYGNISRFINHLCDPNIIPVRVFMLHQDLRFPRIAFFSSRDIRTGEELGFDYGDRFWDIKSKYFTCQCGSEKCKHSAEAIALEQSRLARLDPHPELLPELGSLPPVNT

[8] = target: T2, N-terminal Xaa-Pro-Lys N-methyltransferase 1 (Homo sapiens); assay: as §4, with “trimethylation” for “di-methylation”; outline: as §5
[9] = target: T2, N-terminal Xaa-Pro-Lys N-methyltransferase 1 (Homo sapiens); assay: as §1, with “Bi-substrate inhibition of” for “Inhibition of”, “cells” for “cells at 10 uM”, “using varying levels of” for “using”, “of varying levels of” for “of”
Outline: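 Kinetic mechanism study in the SAHH-coupled fluorescence assay. IC50 curves were run at varying SAM with fixed GPKRIA, and at varying GPKRIA with fixed SAM. IC50 values were plotted against SAM or peptide concentration by linear regression.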

[10] = target: T3, Histone-lysine N-methyltransferase SETD7 (Homo sapiens); assay: Inhibition of human His-tagged SETD7 (1 to 366 residues) expressed in Escherichia coli assessed as enzyme residual activity at 3.3 uM using H3-21 peptide as substrate preincubated for 10 mins in presence of SAM followed by substrate addition by fluorescence assay relative to control; outline: as §3
[11] = target: T3, Histone-lysine N-methyltransferase SETD7 (Homo sapiens); assay: Inhibition of human His-tagged SETD7 (1 to 366 residues) expressed in Escherichia coli assessed as enzyme residual activity at 33 uM using H3-21 peptide as substrate preincubated for 10 mins in presence of SAM followed by substrate addition by fluorescence assay relative to control; outline: as §3
[12] = target: Protein arginine N-methyltransferase 1 (Rattus norvegicus) (UniProt Q63009); assay: Inhibition of rat His6-tagged PRMT1 expressed in Escherichia coli BL21(DE3) assessed as enzyme residual activity at 3.3 uM using H4-21 peptide as substrate preincubated for 10 mins in presence of SAM followed by substrate addition by fluorescence assay relative to control; outline: as §3
Protein arginine N-methyltransferase 1 (Rattus norvegicus), sequence (Q63009 whole entry, looked up): as the sequence (Q63009 whole entry) above

[13] = Inhibition of Trypanosoma brucei N-terminal His6-tagged PRMT7 expressed in Escherichia coli BL21-CodonPlus(DE3)-RIL using H4-21 peptide as substrate preincubated for 10 mins in presence of SAM followed by substrate addition by fluorescence assay

IC50 [1]: 0.94 µM
Compound: N=C(N)NCCC[C@H](NC(=O)[C@H](CCCNC(=N)N)NC(=O)[C@H](CCCNC(=N)N)NC(=O)[C@@H]1CCCN1C(=O)CNCCCN(CC[C@H](N)C(=O)O)C[C@H]1O[C@@H](n2cnc3c(N)ncnc32)[C@H](O)[C@@H]1O)C(=O)N[C@@H](CO)C(N)=O

inhibition [2]: inactive
Compound: Nc1ncnc2c1ncn2C1O[C@H](CN(CCCN2CCC[C@H]2C(=O)O)CC[C@H](N)C(=O)O)[C@@H](O)[C@H]1O (single isomer, unassigned)

Compound: CC[C@H](C)[C@H](NC(=O)[C@H](CCCNC(=N)N)NC(=O)[C@H](CCCCN)NC(=O)[C@@H]1CCCN1C(=O)[C@@H]1CCCN1CCCN(CC[C@H](N)C(=O)O)C[C@H]1O[C@@H](n2cnc3c(N)ncnc32)[C@H](O)[C@@H]1O)C(=O)N[C@@H](C)C(N)=O (X1-PKRIA-NH2)
Activity [3]: 99% | inhibition [4]: Active | Activity [5]: 14% | IC50 [6]: > 33 µM | Activity [7]: 78% | inhibition [8]: Active | inhibition [9]: Active | Activity [10]: 94% | Activity [11]: 97% | Activity [12]: 97% | IC50 [13]: > 10 µM
